The text below walks through data of ChEMBL document CHEMBL4028897 (J Med Chem, 2017).

Molecules are shown by their SMILES. The source made the active and inactive calls. No cut-off for these calls is given here.

Assay [1] concerns the target T1, D(3) dopamine receptor (Homo sapiens, UniProt P35462). Put plainly: Displacement of [125I]ABN from human dopamine D3 receptor expressed in HEK293 cell membranes after 60 mins by scintillation counting method.
The target of a further assay is D(2) dopamine receptor (Homo sapiens, UniProt P14416). Put plainly: Displacement of [125I]ABN from human dopamine D2 long receptor expressed in HEK293 cell membranes after 60 mins by scintillation counting method. The gist of the method:
(§1)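 Nonspecific binding defined with 20 μM (+)-butaclamol. Inhibitor spanned 5 log units, two concentrations per decade, in triplicate. Stopped with ice-cold Tris/NaCl wash and glass-fiber filtration.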

The species entered for a further assay is Homo sapiens. Put plainly: Selectivity ratio of Ki for human dopamine D2 long receptor to Ki for human dopamine D3 receptor. The gist of the method: as §1
Assay [2] addresses T1, D(3) dopamine receptor. Put plainly: Agonist activity at human ProLink-tagged dopamine D3 receptor expressed in human U2OS cells assessed as induction of EA-tagged beta-arrestin binding at 10 times Ki after 90 mins by chemoluminescence assay. It counts as cell-based.
Assay [3] has as its target 5-hydroxytryptamine receptor 2A (Homo sapiens) (UniProt P28223). Put plainly: Binding affinity to 5-HT2A receptor (unknown origin).
Assay [4] deals with T1, D(3) dopamine receptor. Put plainly: Agonist activity at human dopamine D3 receptor expressed in human U2OS cells assessed as inhibition of forskolin-dependent stimulation of adenylyl cyclase at 10 times Ki. In kind it is functional, cell-based.
For assay [5], the target named is T2, 5-hydroxytryptamine receptor 1A (Homo sapiens, UniProt P08908).
T2 sequence (P08908 whole entry): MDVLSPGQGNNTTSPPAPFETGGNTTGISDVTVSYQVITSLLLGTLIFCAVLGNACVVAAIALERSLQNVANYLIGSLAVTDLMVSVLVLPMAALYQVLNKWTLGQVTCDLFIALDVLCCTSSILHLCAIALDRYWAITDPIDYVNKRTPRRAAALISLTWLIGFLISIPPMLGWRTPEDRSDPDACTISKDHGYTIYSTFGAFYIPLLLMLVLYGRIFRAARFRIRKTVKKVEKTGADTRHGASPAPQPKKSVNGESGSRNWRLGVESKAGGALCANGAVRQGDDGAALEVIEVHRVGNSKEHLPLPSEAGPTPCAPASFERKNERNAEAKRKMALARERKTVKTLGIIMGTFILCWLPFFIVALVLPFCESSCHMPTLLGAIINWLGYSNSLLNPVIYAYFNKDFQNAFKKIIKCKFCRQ
As to the kind of experiment: Displacement of [3H]8-OH-DPAT from human 5-HT1A receptor expressed in CHO-K1 cell membranes after 60 mins by scintillation counting method. An outline of the steps: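 CHO-K1 membranes expressing human 5-HT1AR in 50 mM Tris-HCl, 10 mM MgSO4, 0.5 mM EDTA, 0.1% ascorbic acid, pH 7.4. […] Nonspecific binding with 10 μM metergoline. Competitor over 5 log units, two per decade, in triplicate. Ice-cold 10 mM Tris-HCl (pH 7.4) wash, glass-fiber filtration.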

The target of assay [6] is T3, 5-hydroxytryptamine receptor 2C (Homo sapiens) (UniProt P28335).
T3 sequence (whole entry): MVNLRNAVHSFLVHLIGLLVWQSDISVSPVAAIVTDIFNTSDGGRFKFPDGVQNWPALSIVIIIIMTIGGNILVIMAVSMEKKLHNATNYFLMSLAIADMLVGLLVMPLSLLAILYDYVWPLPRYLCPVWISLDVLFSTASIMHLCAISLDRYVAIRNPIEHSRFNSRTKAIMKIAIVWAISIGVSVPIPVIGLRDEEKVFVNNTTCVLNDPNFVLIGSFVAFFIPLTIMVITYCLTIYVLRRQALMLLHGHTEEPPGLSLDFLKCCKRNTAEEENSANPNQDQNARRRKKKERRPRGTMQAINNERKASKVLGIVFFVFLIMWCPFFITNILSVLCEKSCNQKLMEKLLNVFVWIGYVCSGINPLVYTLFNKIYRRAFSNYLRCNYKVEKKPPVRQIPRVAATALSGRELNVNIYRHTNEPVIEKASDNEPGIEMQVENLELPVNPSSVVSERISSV
As to the kind of experiment: Binding affinity to 5-HT2C receptor (unknown origin).

The target in assay [7] is T1, D(3) dopamine receptor. Put plainly: Partial agonist activity at human dopamine D3 receptor expressed in human U2OS cells assessed as inhibition of forskolin-dependent stimulation of adenylyl cyclase at 10 times Ki. In kind it is functional, cell-based.

T1 sequence (P35462 whole entry): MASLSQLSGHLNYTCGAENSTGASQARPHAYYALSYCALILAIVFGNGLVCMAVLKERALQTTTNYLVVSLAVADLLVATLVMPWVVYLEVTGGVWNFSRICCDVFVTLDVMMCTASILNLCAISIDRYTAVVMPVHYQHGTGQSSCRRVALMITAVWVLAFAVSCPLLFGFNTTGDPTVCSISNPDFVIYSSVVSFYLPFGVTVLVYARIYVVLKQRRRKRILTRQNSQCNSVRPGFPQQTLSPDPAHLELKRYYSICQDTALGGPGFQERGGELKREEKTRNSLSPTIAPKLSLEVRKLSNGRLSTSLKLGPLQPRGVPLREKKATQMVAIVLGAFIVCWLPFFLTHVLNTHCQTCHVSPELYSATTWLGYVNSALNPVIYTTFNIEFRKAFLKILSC
D(2) dopamine receptor, sequence (P14416 whole entry): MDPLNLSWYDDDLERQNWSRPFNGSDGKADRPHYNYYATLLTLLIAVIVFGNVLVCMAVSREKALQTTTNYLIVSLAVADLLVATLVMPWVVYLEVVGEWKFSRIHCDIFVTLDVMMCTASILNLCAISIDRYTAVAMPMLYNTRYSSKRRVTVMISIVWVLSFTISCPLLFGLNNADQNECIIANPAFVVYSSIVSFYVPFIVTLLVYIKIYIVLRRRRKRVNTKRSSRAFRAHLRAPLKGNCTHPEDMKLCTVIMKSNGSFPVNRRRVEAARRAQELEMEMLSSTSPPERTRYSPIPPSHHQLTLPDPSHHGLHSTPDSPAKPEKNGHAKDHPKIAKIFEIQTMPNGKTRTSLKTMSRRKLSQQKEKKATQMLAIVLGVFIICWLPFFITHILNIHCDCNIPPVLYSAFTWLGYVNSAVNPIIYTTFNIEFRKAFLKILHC
5-hydroxytryptamine receptor 2A (Homo sapiens), sequence (P28223 whole entry): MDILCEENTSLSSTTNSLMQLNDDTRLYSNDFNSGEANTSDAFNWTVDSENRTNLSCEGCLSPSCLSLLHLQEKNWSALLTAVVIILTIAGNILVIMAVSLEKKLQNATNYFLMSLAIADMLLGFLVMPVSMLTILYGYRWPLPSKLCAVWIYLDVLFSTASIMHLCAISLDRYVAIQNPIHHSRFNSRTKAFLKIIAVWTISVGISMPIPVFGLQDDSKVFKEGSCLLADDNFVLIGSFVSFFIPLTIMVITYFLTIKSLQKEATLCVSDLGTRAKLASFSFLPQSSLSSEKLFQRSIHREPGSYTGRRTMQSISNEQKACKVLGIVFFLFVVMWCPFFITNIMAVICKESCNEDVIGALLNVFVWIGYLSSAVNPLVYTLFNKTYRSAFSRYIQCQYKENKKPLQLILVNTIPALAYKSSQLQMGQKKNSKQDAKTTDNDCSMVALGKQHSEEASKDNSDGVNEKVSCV

With `COc1ccccc1N1CC2(CN(CCCSc3nnc(-c4ccccc4)n3C)C2)C1`, the Ki at D(3) dopamine receptor [1] is 0.833 µM; at D(2) dopamine receptor, 21.2 µM. In the assay filed under Homo sapiens, the Ratio Ki was 25.5.

With `COc1ccccc1N1CCC2(CN(CCCSc3nnc(-c4ccccc4)n3C)C2)C1`, the figures for the Ki on D(3) dopamine receptor [1] and at D(2) dopamine receptor were 0.192 µM and 60.2 µM, respectively. Moreover, the Ratio Ki in the assay listed under Homo sapiens is 313.

As for `Cn1c(SCCCN2CCC3(CC2)CCN(c2ccc(F)cc2)CC3)nnc1-c1ccccc1`, the outcome on D(3) dopamine receptor [2] and at D(3) dopamine receptor [4] was inactive. The outcome in assay [3] and in [6] was Active. In addition, the values for the inhibitory constant (Ki) (at D(3) dopamine receptor [1]; in assay [5]; at D(2) dopamine receptor) were 0.0256 µM, 0.587 µM and 9.79 µM, respectively. In addition, the Ratio Ki in the assay filed under Homo sapiens was determined as 383.

With `COc1ccccc1N1CC2(CCN(CCCSc3nnc(-c4ccccc4)n3C)CC2)C1`, the results for the Ki on D(3) dopamine receptor [1] and on D(2) dopamine receptor were 0.235 µM and 37.6 µM, respectively. The Ratio Ki in the assay listed under Homo sapiens was found to be 160.

For `Cn1c(SCCCN2CCC3(CC2)CCN(c2cccc(C#N)c2)CC3)nnc1-c1ccccc1`, the Ki was determined as 0.438 µM at D(3) dopamine receptor [1] and 57.1 µM on D(2) dopamine receptor. The Ratio Ki in the assay listed under Homo sapiens was determined as 130.

As for `COc1ccccc1N1CCN(CCCSc2nnc(-c3ccccc3)n2C)CC1`, the Ki at D(3) dopamine receptor [1] turned out to be 0.0065 µM; in assay [5] it was 0.00022 µM; at D(2) dopamine receptor it was 0.26 µM.

With `Cn1c(SCCCN2CCC3(CC2)CCN(c2cccc(Cl)c2Cl)CC3)nnc1-c1ccccc1`, the figures for the Ki at D(3) dopamine receptor [1] and at D(2) dopamine receptor were 0.0824 µM and 7.5 µM, respectively. Besides, the Ratio Ki in the assay listed under Homo sapiens amounted to 91.

With `COc1ccccc1N1CCC12CCN(CCCSc1nnc(-c3ccccc3)n1C)CC2`, the results for the Ki at D(3) dopamine receptor [1] and at D(2) dopamine receptor were 0.169 µM and 29.3 µM, respectively. Also, in the assay listed under Homo sapiens, the Ratio Ki stood at 173.

On to `COc1ccccc1N1CCC2(CCN(CCCSc3nnc(-c4ccccc4)n3C)C2)C1` (racemic), for which the result on D(3) dopamine receptor [2] and on D(3) dopamine receptor [4] was inactive. The Ki on D(3) dopamine receptor [1] stood at 0.0242 µM; at D(2) dopamine receptor it was 6.37 µM. In the assay filed under Homo sapiens, the Ratio Ki turned out to be 264.

In the case of `COc1ccccc1N1CCC2(CCN(CCCSc3nnc(-c4ccccc4)n3C)CC2)C1`, the result on D(3) dopamine receptor [2] and on D(3) dopamine receptor [4] was inactive. For the same compound, the result in assay [3] and in assay [6] was Active. Besides, the Ki is 0.0196 µM at D(3) dopamine receptor [1], 0.724 µM in assay [5] and 6.17 µM at D(2) dopamine receptor.

Take `COc1ccccc1N1CCC2(CCN(CCCSc3nnc(-c4ccccc4)n3C)CC2)CC1`: the outcome (in assay [3]; at D(3) dopamine receptor [7]; in [6]) was Active. For the same compound, the results for the Ki (on D(3) dopamine receptor [1]; in assay [5]; at D(2) dopamine receptor) were 0.012 µM, 0.931 µM and 10.9 µM, respectively.

As for `COc1ccccc1N1CCC12CN(CCCSc1nnc(-c3ccccc3)n1C)C2`, the Ki on D(3) dopamine receptor [1] was determined as 4.79 µM; on D(2) dopamine receptor it was 115 µM. For the same compound, the Ratio Ki in the assay listed under Homo sapiens is 24.

Regarding `Cn1c(SCCCN2CC3(CCN3c3ccc(F)cc3)C2)nnc1-c1ccccc1`, the Ki is 18.2 µM on D(3) dopamine receptor [1] and greater than 110 µM at D(2) dopamine receptor. The Ratio Ki in the assay filed under Homo sapiens is greater than 6.

As for `COc1ccc(N2CCC3(CCN(CCCSc4nnc(-c5ccccc5)n4C)CC3)CC2)cc1`, the results for the Ki on D(3) dopamine receptor [1] and at D(2) dopamine receptor were 0.0977 µM and 105 µM, respectively. In addition, the Ratio Ki in the assay filed under Homo sapiens was determined as 1070.

Take `Cn1c(SCCCN2CCC3(CC2)CCN(c2ccccn2)CC3)nnc1-c1ccccc1`: the results for the Ki at D(3) dopamine receptor [1] and on D(2) dopamine receptor were 0.871 µM and 83.7 µM, respectively. The Ratio Ki in the assay listed under Homo sapiens was 96.1.
